Source: ChEMBL document CHEMBL1799934, “Irreversible Nek2 kinase inhibitors with cellular activity” (J Med Chem, 2011)
Where a chain is given by its changes, count along the chain named. Activity calls are given as the source filed them. The rule behind the calls is not given here.

Experiments:
[1] = target: T1, Serine/threonine-protein kinase Nek2 (Homo sapiens, UniProt P51955); test: Inhibition of human Nek2 in using [gamma-32P] ATP
T1 sequence (P51955 whole entry): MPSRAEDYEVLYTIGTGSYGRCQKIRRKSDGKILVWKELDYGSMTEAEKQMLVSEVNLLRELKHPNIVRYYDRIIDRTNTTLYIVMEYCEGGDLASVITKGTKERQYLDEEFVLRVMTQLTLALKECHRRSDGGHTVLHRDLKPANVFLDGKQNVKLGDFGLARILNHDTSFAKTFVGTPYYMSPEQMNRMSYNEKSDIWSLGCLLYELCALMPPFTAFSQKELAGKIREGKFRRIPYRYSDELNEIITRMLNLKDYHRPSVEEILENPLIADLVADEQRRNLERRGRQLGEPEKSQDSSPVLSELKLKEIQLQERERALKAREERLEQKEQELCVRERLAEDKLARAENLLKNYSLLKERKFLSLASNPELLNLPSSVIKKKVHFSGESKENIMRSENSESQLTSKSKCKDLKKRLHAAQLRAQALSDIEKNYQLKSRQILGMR

[2] = target: Cyclin-dependent kinase 1/cyclin B1 (Homo sapiens, UniProt P06493); test: Inhibition of human Cdk1/cyclinB using histone H1 as a substrate and [gamma-32P]ATP; format: protein-complex assay
A549 [3] = test: Antimitotic activity in monastrol-arrested human A549 cells assessed as cells that exit mitosis arrest at 5 uM after 45 mins by immunofluorescence microscopic analysis; format: functional
[4] = target: T2, Serine/threonine-protein kinase Nek2 (Homo sapiens) (UniProt P51955); test: Inhibition of human Nek2 at 5 uM using [gamma-32P] ATP
T2 sequence (whole entry): T1 sequence (P51955 whole entry)

[5] = target: Serine/threonine-protein kinase Nek2 (Homo sapiens, UniProt P51955, C22V); test: Inhibition of human Nek2 C22V mutant using [gamma-32P] ATP
[6] = target: T2, Serine/threonine-protein kinase Nek2 (Homo sapiens); test: Induction of alkylation at Cys22 position of wild type human Nek2 kinase domain amino acid 1-271 at 500 nM by electrospray mass spectrometric analysis
In short: (§1)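 WT or C22V Nek2 kinase domain (50 nM) incubated with 500 nM inhibitor in PBS pH 7.4, 5% DMSO, 5 h at room temperature. Acidified to pH 3 with HCl, then LC-MS on a C18 protein column with acetonitrile/formic acid gradient and ESI detection. Spectra deconvoluted to single masses of protein and adducts.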

[7] = test system: T3, Serine/threonine-protein kinase Nek2 (Homo sapiens), P51955 [C22V]; test: Induction of alkylation at Cys22 position of human Nek2 C22V mutant kinase domain amino acid 1-271 at 500 nM by electrospray mass spectrometric analysis; in short: as §1
T3 sequence (whole entry): T1 sequence (P51955 whole entry) with C22V

A549 [8] = test: Induction of deffect in bipolar spindle assembly in human A549 cells at 5 uM after 30 mins in presence of Cdk1 inhibitor 19; format: functional, cell-based
In short: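 A549 cells on poly-lysine coverslips grown 24 h, held in late G2 with 5 μM 19 for 20 h, then given 5 μM test compound plus 5 μM 19 for 30 min. Washed twice into compound-free media, then 10 μM MG132 for 1 h. Fixed and immunostained for spindles and chromosomes. Bipolar spindles quantified in >160 cells/condition, mean ± SD of 3 experiments.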

A549 [9] = test: Effect on chromosome congression in human A549 cells at 5 uM after 30 mins in presence of Cdk1 inhibitor 19; format: functional, cell-based
A549 [10] = test: Reduction in total number of mitotic cells in human A549 cells at 5 uM after 30 mins in presence of Cdk1 inhibitor 19; format: functional, cell-based
Homo sapiens = species: Homo sapiens; test: Ratio of IC50 for human Nek2 to IC50 for human Cdk1/cyclinB
In short: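 Nek2 (WT kinase domain, 15 nM) pre-incubated with inhibitor for 30 min at room temperature in HEPES pH 7.5, MgCl2, EDTA, BSA with 100 μM ATP and 3% DMSO. β-casein and [γ-32P]ATP were then added for a 30-min reaction. Cdk1/cyclin B (2 nM) was run the same way but with 38 μM ATP and histone H1 as substrate. Phosphorylation was read from nitrocellulose spots. IC50s are means of three determinations.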

Sequence of Cyclin-dependent kinase 1/cyclin B1 (P06493 whole entry): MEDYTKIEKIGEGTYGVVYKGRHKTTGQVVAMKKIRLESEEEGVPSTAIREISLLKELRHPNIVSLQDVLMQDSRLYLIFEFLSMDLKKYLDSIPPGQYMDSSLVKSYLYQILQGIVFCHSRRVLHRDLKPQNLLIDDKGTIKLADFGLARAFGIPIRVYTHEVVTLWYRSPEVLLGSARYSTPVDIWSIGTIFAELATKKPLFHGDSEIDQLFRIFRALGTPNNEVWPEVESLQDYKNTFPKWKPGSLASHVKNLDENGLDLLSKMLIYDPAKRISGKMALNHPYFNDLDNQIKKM
Sequence of Cyclin-dependent kinase 1/cyclin B1 (P14635 whole entry, further chain): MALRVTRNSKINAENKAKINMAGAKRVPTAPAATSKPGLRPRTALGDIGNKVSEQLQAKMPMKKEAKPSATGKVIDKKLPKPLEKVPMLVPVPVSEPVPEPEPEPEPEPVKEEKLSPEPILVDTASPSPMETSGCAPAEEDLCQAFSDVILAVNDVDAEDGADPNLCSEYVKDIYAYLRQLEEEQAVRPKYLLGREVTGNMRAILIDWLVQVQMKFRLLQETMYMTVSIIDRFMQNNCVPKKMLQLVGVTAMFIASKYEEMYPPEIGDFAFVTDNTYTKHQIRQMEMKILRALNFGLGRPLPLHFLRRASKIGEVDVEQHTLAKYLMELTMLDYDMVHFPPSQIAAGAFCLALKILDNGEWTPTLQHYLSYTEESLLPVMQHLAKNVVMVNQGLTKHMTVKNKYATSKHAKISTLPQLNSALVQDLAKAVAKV
Sequence of Serine/threonine-protein kinase Nek2 (Homo sapiens, UniProt P51955, C22V) (P51955 whole entry C22V, the tested form may be a part): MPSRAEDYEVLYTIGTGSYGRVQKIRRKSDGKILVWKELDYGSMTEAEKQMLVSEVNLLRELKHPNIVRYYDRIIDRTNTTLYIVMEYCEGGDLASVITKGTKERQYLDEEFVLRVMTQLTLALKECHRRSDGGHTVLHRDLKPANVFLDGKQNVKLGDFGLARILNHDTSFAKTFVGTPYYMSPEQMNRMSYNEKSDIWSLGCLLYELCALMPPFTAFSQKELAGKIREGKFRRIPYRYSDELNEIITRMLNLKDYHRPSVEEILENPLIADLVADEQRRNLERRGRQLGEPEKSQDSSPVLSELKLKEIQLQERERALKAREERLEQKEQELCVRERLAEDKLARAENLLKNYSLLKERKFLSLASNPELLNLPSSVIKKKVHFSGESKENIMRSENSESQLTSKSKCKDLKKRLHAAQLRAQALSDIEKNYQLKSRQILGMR

SMILES	IC50 [1]	IC50 [2]	Activity (A549 [3])	other results
CCc1nc(C)c(/C=C2\C(=O)Nc3ccc(C(=O)CCl)cc32)[nH]1	130 nM	2500 nM	50%	
CCc1nc(C)c(/C=C2\C(=O)N(C)c3ccc(C(=O)CCl)cc32)[nH]1.Cl			0.9%	
O=C1Nc2ccc(C(=O)CCl)cc2/C1=C/c1ccc[nH]1	< 6 nM	10 nM	98%	inhibition [4]: 80%; IC50 [5]: 14000 nM; Activity [6]: Active; Activity [7]: inactive
CC#CC(=O)Nc1ccc2c(c1)/C(=C/c1[nH]c(CC)nc1C)C(=O)N2		> 20000 nM	33%	
C#CC(=O)Nc1ccc2c(c1)/C(=C/c1[nH]c(CC)nc1C)C(=O)N2		> 20000 nM		Activity (A549 [8]): inactive; Activity (A549 [9]): inactive; Activity (A549 [10]): inactive
C#CC(=O)Nc1ccc2c(c1)/C(=C/c1[nH]c(CC)nc1C)C(=O)N2C	> 20000 nM	> 20000 nM	0%	
Cc1nc[nH]c1/C=C1\C(=O)Nc2ccc(C(=O)CCl)cc21	20 nM	< 1 nM	100%	
C=CC(=O)Nc1ccc2c(c1)/C(=C/c1ccc[nH]1)C(=O)N2				inhibition [4]: inactive
C#CC(=O)Nc1ccc2c(c1)/C(=C/c1[nH]cnc1C)C(=O)N2	390 nM	< 1 nM	99%	Ratio IC50 (Homo sapiens): 400
CCc1nc(C)c(/C=C2\C(=O)Nc3ccc(C(C)=O)cc32)[nH]1	> 20000 nM	3600 nM	27%	
O=C1Nc2ccc(C(=O)CCl)cc2/C1=C/c1cnc[nH]1	60 nM	< 1 nM	92%	
C#CC(=O)Nc1ccc2c(c1)/C(=C/c1ccc[nH]1)C(=O)N2	920 nM	90 nM	78%	inhibition [4]: 80%; IC50 [5]: 20000 nM; Activity [6]: Active; Activity [7]: inactive
C#CC(=O)Nc1ccc2c(c1)/C(=C/c1cnc[nH]1)C(=O)N2	620 nM	< 1 nM	80%	
